In ChEMBL document CHEMBL3868591, “Melokhanines A-J, Bioactive Monoterpenoid Indole Alkaloids with Diverse Skeletons from Melodinus khasianus” (J Nat Prod, 2016):
≈ marks a conversion by molar mass, not a printed value.

What was measured:
[1] = system: Enterococcus faecalis; assay: Antibacterial activity against Enterococcus faecalis ATCC 10541 after 24 hrs by broth microdilution method; type: functional
In short: (§1)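 MIC determined by broth microdilution, three independent replicates. Strains used were P. aeruginosa ATCC 27853, E. faecalis ATCC 10541, E. coli ATCC 11775, S. aureus […] and K. pneumoniae ATCC 13883. Cefotaxime served as positive control.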

[2] = system: Klebsiella pneumoniae; assay: Antibacterial activity against Klebsiella pneumoniae ATCC 13883 after 24 hrs by broth microdilution method; type: functional; in short: as §1
[3] = system: Staphylococcus aureus; assay: Antibacterial activity against Staphylococcus aureus […] after 24 hrs by broth microdilution method; type: functional; in short: as §1
[4] = system: Escherichia coli; assay: Antibacterial activity against Escherichia coli ATCC 11775 after 24 hrs by broth microdilution method; type: functional; in short: as §1
[5] = system: Pseudomonas aeruginosa; assay: Antibacterial activity against Pseudomonas aeruginosa ATCC 27853 after 24 hrs by broth microdilution method; type: functional; in short: as §1
[6] = Cytotoxicity against human SW480 cells after 48 hrs by MTT assay; type: functional, cell-based; conditions: SW480, 48 h
In short: (§2)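 MTT read-out. Each cell line was exposed in triplicate to a range of concentrations for 48 h, with cisplatin as positive control.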

[7] = Cytotoxicity against human SMMC7721 cells after 48 hrs by MTT assay; type: functional, cell-based; conditions: SMMC-7721, 48 h; in short: as §2
[8] = Cytotoxicity against human MCF7 cells after 48 hrs by MTT assay; type: functional, cell-based; conditions: MCF7, 48 h; in short: as §2
[9] = Cytotoxicity against human HL60 cells after 48 hrs by MTT assay; type: functional, cell-based; conditions: HL-60, 48 h; in short: as §2
[10] = Cytotoxicity against human A549 cells after 48 hrs by MTT assay; type: functional, cell-based; conditions: A549, 48 h; in short: as §2
[11] = Antifungal activity against Trichophyton ajelloi E1501 after 48 hrs by broth microdilution method; type: functional; conditions: Arthroderma uncinatum
In short: (§3)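 Dermatophyte MICs obtained by broth microdilution in three independent replicates, with griseofulvin as positive control.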

[12] = system: Microsporum canis; assay: Antifungal activity against Microsporum canis CBS 113480 after 48 hrs by broth microdilution method; type: functional; conditions: CBS 113480, 48 h; in short: as §3
[13] = Antifungal activity against Microsporum ferrugineum CBS 457.80 after 48 hrs by broth microdilution method; type: functional; in short: as §3
[14] = system: Nannizzia gypsea; assay: Antifungal activity against Microsporum gypseum CBS 118893 after 48 hrs by broth microdilution method; type: functional; conditions: CBS 118893, 48 h; in short: as §3
[15] = Antifungal activity against Trichophyton mentagrophytes ATCC 4439 after 48 hrs by broth microdilution method; type: functional; in short: as §3
[16] = Antifungal activity against Epidermophyton floccosum CBS 566.94 after 48 hrs by broth microdilution method; type: functional; in short: as §3
[17] = Antifungal activity against Trichophyton terrestre after 48 hrs by broth microdilution method; type: functional; in short: as §3
[18] = DSM 30083 = JCM 1649 = ATCC 11775, 24 h

Molecule	MIC ([1]; ATCC 10541, 24 h)	MIC ([2]; ATCC 13883, 24 h)	MIC [3]	MIC [4, 18]	MIC ([5]; ATCC 27853, 24 h)	IC50 [6]	IC50 [7]	IC50 [8]	IC50 [9]	IC50 [10]	other results
CC[C@@]12CCCN3C(=O)C=C(c4ccccc4NC(=O)CC1)[C@]32O	2 µM (≈ 0.653 µg/mL)	> 150 µM	> 150 µM	> 150 µM	5 µM (≈ 1.63 µg/mL)	–	–	–	–	–	–
CC[C@@]12CCCN3CC[C@]4(C(=O)c5ccccc5N4[C@@H](O)[C@H]1O)[C@H]32	75 µM (≈ 24.6 µg/mL)	150 µM (≈ 49.3 µg/mL)	> 150 µM	150 µM (≈ 49.3 µg/mL)	19 µM (≈ 6.24 µg/mL)	> 40 µM	> 40 µM	> 40 µM	> 40 µM	> 40 µM	–
C/C=C1/CN2CCc3c([nH]c4ccccc34)[C@@H]2C[C@@H]1[C@H](CO)C(=O)OC	18 µM (≈ 6.38 µg/mL)	> 150 µM	> 150 µM	> 150 µM	2 µM (≈ 0.709 µg/mL)	–	–	–	–	–	–
CC[C@@]12CCCN3CCc4c(n(c5ccccc45)C(=O)C1)[C@H]32	2 µM (≈ 0.589 µg/mL)	> 150 µM	> 150 µM	85 µM (≈ 25 µg/mL)	5 µM (≈ 1.47 µg/mL)	–	–	–	–	–	–
CO[C@H]1CCN2CCc3c([nH]c4ccccc34)[C@@]3(C(=O)O)CCC=C1[C@H]23	71 µM (≈ 25 µg/mL)	> 150 µM	> 150 µM	71 µM (≈ 25 µg/mL)	4 µM (≈ 1.41 µg/mL)	> 40 µM	> 40 µM	> 40 µM	> 40 µM	> 40 µM	–
CC[C@@H]1CN2CC[C@]34c5ccccc5-n5c3c(cc(C(N)=O)c5=O)[C@H]1C[C@H]24 [LEUCONICINE A]	> 150 µM	69 µM (≈ 24.9 µg/mL)	> 150 µM	> 150 µM	2 µM (≈ 0.723 µg/mL)	–	–	–	–	–	–
CC[C@@]12CCCN3CC[C@]4(C(=O)c5ccccc5N4[C@@H](OC)[C@H]1O)[C@H]32	73 µM (≈ 25 µg/mL)	> 150 µM	> 150 µM	73 µM (≈ 25 µg/mL)	18 µM (≈ 6.16 µg/mL)	> 40 µM	> 40 µM	> 40 µM	> 40 µM	> 40 µM	–
CC[C@]12C=CN3c4ccccc4C(=O)[C@]34CCN(CCC1)[C@H]24	42 µM (≈ 12.4 µg/mL)	> 150 µM	> 150 µM	> 150 µM	2 µM (≈ 0.589 µg/mL)	> 40 µM	> 40 µM	> 40 µM	> 40 µM	> 40 µM	–
CC[C@@]12CCCN3CC[C@@H](c4ccccc4NC(=O)CC1)[C@]32O	39 µM (≈ 12.3 µg/mL)	> 150 µM	> 150 µM	> 150 µM	5 µM (≈ 1.57 µg/mL)	> 40 µM	> 40 µM	> 40 µM	> 40 µM	> 40 µM	–
CC[C@@]12CCCN3CC[C@]4(C(=O)c5ccccc5N4C(=O)C1)[C@H]32	5 µM (≈ 1.55 µg/mL)	> 150 µM	> 150 µM	> 150 µM	2 µM (≈ 0.621 µg/mL)	> 40 µM	> 40 µM	> 40 µM	> 40 µM	> 40 µM	–
CC[C@@]12CCCN3C(=O)C[C@H]4c5cc(O)ccc5N(C(=O)CC1)C432 (some centres undefined)	19 µM (≈ 6.2 µg/mL)	> 150 µM	19 µM (≈ 6.2 µg/mL)	76 µM (≈ 24.8 µg/mL)	19 µM (≈ 6.2 µg/mL)	–	–	–	–	–	–
CC[C@@]12CCCN3CC[C@@]4(O)c5ccccc5N(C(=O)CC1)[C@]324	> 150 µM	> 150 µM	> 150 µM	> 150 µM	2 µM (≈ 0.625 µg/mL)	–	–	–	–	–	–
CC[C@@]12CCCN3CC[C@]4(C(=O)c5ccccc5N4[C@H](OC)C1)[C@H]32	5 µM (≈ 1.63 µg/mL)	> 150 µM	> 150 µM	150 µM (≈ 49 µg/mL)	5 µM (≈ 1.63 µg/mL)	> 40 µM	> 40 µM	> 40 µM	> 40 µM	> 40 µM	–
RAUWOLFIA SERPENTINA	–	–	> 150 µM	–	–	–	–	–	–	–	MIC [1]: 71 µM; MIC [2]: > 150 µM; MIC ([4]; DSM 30083 = JCM 1649 = ATCC 11775): 142 µM; MIC [5]: 4 µM
CC[C@]12CCCN(CC[C@]3(O)C(=O)Nc4ccccc43)[C@H]1OCC2	75 µM (≈ 24.8 µg/mL)	150 µM (≈ 49.6 µg/mL)	75 µM (≈ 24.8 µg/mL)	19 µM (≈ 6.28 µg/mL)	19 µM (≈ 6.28 µg/mL)	> 40 µM	> 40 µM	> 40 µM	> 40 µM	> 40 µM	MIC [11]: 150 µM (≈ 49.6 µg/mL); MIC [12]: 38 µM (≈ 12.6 µg/mL); MIC [13]: 75 µM (≈ 24.8 µg/mL); MIC [14]: 150 µM (≈ 49.6 µg/mL); MIC [15]: 150 µM (≈ 49.6 µg/mL); MIC [16]: 150 µM (≈ 49.6 µg/mL); MIC [17]: > 150 µM
CC[C@]12C=Cn3c4c(c5ccccc53)CCN(CCC1)[C@@H]42	22 µM (≈ 6.12 µg/mL)	> 150 µM	> 150 µM	> 150 µM	22 µM (≈ 6.12 µg/mL)	–	–	–	–	–	–
CC[C@@H]1CN2CC[C@]34c5ccccc5-n5c3c(cc(C(=O)O)c5=O)[C@H]1C[C@H]24 [MELODININE C]	> 150 µM	69 µM (≈ 25 µg/mL)	> 150 µM	> 150 µM	4 µM (≈ 1.45 µg/mL)	–	–	–	–	–	–
CO/N=C(\C(=O)N[C@@H]1C(=O)N2C(C(=O)O)=C(COC(C)=O)CS[C@H]12)c1csc(N)n1 [CEFOTAXIME]	0.4 µM (≈ 0.182 µg/mL)	1.7 µM (≈ 0.774 µg/mL)	0.4 µM (≈ 0.182 µg/mL)	1.7 µM (≈ 0.774 µg/mL)	0.4 µM (≈ 0.182 µg/mL)	–	–	–	–	–	–
CC[C@]12CCCn3c(C=O)cc(c31)-c1ccccc1NC(=O)CC2 [RHAZINAL]	19 µM (≈ 6.13 µg/mL)	77 µM (≈ 24.8 µg/mL)	> 150 µM	> 150 µM	2 µM (≈ 0.645 µg/mL)	–	–	–	–	–	–
CC[C@@]12CCCN3CC[C@]4(C(=O)c5ccccc5N4[C@@H](OC)C1)[C@H]32	150 µM (≈ 49 µg/mL)	> 150 µM	> 150 µM	75 µM (≈ 24.5 µg/mL)	19 µM (≈ 6.2 µg/mL)	> 40 µM	> 40 µM	> 40 µM	> 40 µM	> 40 µM	–
CCC1=CN2CC[C@]34c5ccccc5-n5c3c(cc(C(=O)OC)c5=O)[C@H]1C[C@H]24	66 µM (≈ 24.7 µg/mL)	133 µM (≈ 49.8 µg/mL)	> 150 µM	66 µM (≈ 24.7 µg/mL)	2 µM (≈ 0.749 µg/mL)	–	–	–	–	–	–
COC1=CC(=O)C[C@@H](C)[C@]12Oc1c(Cl)c(OC)cc(OC)c1C2=O [GRISEOFULVIN]	–	–	–	–	–	–	–	–	–	–	MIC [11]: 71 µM (≈ 25 µg/mL); MIC [12]: 18 µM (≈ 6.35 µg/mL); MIC [13]: 35 µM (≈ 12.3 µg/mL); MIC [14]: 9 µM (≈ 3.17 µg/mL); MIC [15]: 18 µM (≈ 6.35 µg/mL); MIC [16]: 9 µM (≈ 3.17 µg/mL); MIC [17]: 35 µM (≈ 12.3 µg/mL)
CCO[C@@H]1C[C@@]2(CC)CCCN3CC[C@]4(C(=O)c5ccccc5N14)[C@H]32	147 µM (≈ 50 µg/mL)	> 150 µM	> 150 µM	147 µM (≈ 50 µg/mL)	4 µM (≈ 1.36 µg/mL)	> 40 µM	> 40 µM	> 40 µM	> 40 µM	> 40 µM	–
